Experimental data of several laboratories.
Target: Dual specificity mitogen-activated protein kinase kinase 6 (MAP2K6, Homo sapiens, UniProt P52564)
One construct used (P52564 1-334): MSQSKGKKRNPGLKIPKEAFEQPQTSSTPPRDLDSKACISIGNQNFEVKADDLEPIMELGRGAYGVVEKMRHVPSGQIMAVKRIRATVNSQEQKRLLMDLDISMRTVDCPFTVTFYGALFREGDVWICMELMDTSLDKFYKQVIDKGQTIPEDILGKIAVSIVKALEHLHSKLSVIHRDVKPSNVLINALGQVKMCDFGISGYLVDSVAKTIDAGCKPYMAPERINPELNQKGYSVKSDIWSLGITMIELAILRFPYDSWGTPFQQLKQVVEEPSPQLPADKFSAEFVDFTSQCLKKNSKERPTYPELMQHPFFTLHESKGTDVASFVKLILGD

C=CC(=O)N1CCC(C(=O)NCC(=O)N2CCN(c3nc(-c4cnc(N)nc4C(F)F)nc(N4CCOCC4)n3)CC2)CC1 — remaining binding (binding, competition with immobilised ligand; 1 µM): 100%
O=C(c1ccc(Nc2ncc(Cl)c(-c3ccc(Cl)s3)n2)cc1)N1CCC(N2CCCC2)CC1 — remaining binding (binding, competition with immobilised ligand; 1 µM): 29%
COc1cnc(Nc2cccc(S(N)(=O)=O)c2)nc1N1CCN(c2ccccc2)C(=O)C1 — remaining binding (binding, competition with immobilised ligand; 1 µM): 100%
CO[C@@H](C)c1c(Nc2ccc([C@@H](N(C)C(=O)C3CCS(=O)(=O)CC3)C(F)(F)F)cc2)cnc2cc(Cl)nn12 — remaining binding (cell-free assay, competition with immobilised ligand; 1 µM): 92%
F[C@@H]1CCN(c2nccc(-c3cnn4ncccc34)n2)C1 — remaining binding (binding; 1 µM): 100%
Nc1cnc(N2CCc3cc(S(=O)(=O)Nc4c(F)cc(Cl)cc4F)cc(N4CCCC4=O)c32)nc1 — remaining binding (cell-free assay, competition with immobilised ligand; 1 µM): 71%
CC1CCCN1c1nccc(-c2cnn3ncccc23)n1 (stereo not drawn) — remaining binding (binding; 1 µM): 100%
FC(F)(F)Oc1cccc(-c2cnc3ccc(-c4ccncc4)nn23)c1 — remaining binding (cell-free assay, competition with immobilised ligand; 5 µM): 84%
Cn1nc(C(F)(F)F)cc1-c1cnc(N2CCc3cc(S(=O)(=O)Nc4c(F)cc(Cl)cc4F)cc(N4CCCC4=O)c32)nc1 — remaining binding (cell-free assay, competition with immobilised ligand; 1 µM): 100%
CN(c1nccc(-c2cnn3ncccc23)n1)C1CC1 — remaining binding (binding; 1 µM): 100%
O=C(NCC1CCOCC1)c1n[nH]cc1NC(=O)c1c(F)cccc1F — remaining binding (binding, competition with immobilised ligand; 1 µM): 95%
CC(=O)C1=C(C)N(c2cccc(C(F)(F)F)c2)C(=O)N[C@@H]1c1ccc(C#N)nc1 — remaining binding (cell-free assay, competition with immobilised ligand; 1 µM): 94.6%
O=C(NCCCN1CCOCC1)c1ccc(Nc2nccc(-c3cc4ccccc4s3)n2)cc1 — remaining binding (binding, competition with immobilised ligand; 1 µM): 76%
COc1ncc2cc3ccccc3nc2c1C#N — remaining binding (cell-free assay, competition with immobilised ligand; 5 µM): 100%
O=C(NCCCN1CCOCC1)c1ccc(Nc2ncc(Cl)c(-c3ccc(Cl)s3)n2)cc1 — remaining binding (binding, competition with immobilised ligand; 1 µM): 87%
CC1=C(C#N)[C@@H](c2ccc3[nH]nc(C)c3c2)C(C#N)=C(c2ccc(Cl)cc2)N1 — remaining binding (cell-free assay, competition with immobilised ligand; 1 µM): 100%
C[C@@H]1CCN(c2nccc(-c3cnn4ncccc34)n2)C1 — remaining binding (binding; 1 µM): 100%
C[C@H](c1ccnc(Nc2nc3ccc(-c4cc(N(C)C)ncn4)cc3[nH]2)c1)N1CCN(C(=O)CC(F)(F)F)CC1 — remaining binding (cell-free assay, competition with immobilised ligand; 0.1 µM): 96%
N[C@@H]1CCN(c2nccc(-c3cnn4ncccc34)n2)C1 — remaining binding (binding; 1 µM): 100%
CCC(=O)N[C@@H]1CC[C@H](C(=O)N(C)c2ccc(-c3nc4ccccc4o3)cc2)C1 — remaining binding (cell-free assay, competition with immobilised ligand; 1 µM): 100%
Cc1cnn2ncc(-c3ccnc(N(C)C)n3)c2c1 — remaining binding (binding; 1 µM): 100%
COc1cnc(Nc2cccc(S(N)(=O)=O)c2)nc1N1CCN(c2ccccc2)CC1 — remaining binding (binding, competition with immobilised ligand; 1 µM): 100%
CN(C)c1ncc(F)c(-c2cnn3ncccc23)n1 — remaining binding (binding; 1 µM): 100%
CCN1CCN(Cc2ccc(C(=O)Nc3ccc(C)c(Oc4ccc5c(c4)CC(=O)N5)c3)cc2C(F)(F)F)CC1 — remaining binding (binding, competition with immobilised ligand; 1 µM): 100%
